Screening results deposited in PubChem BioAssay by several laboratories.
The list is not random: actives were taken first. Their share in the collection is about 2.9%.
FAS-TE inh = FAS thioesterase domain inhibitors, primary screen, biochemical, fluorescence intensity, uHTS | Fatty acid synthase (Homo sapiens), P49327 | recombinant FAS-TE, OMFH fluorogenic substrate, fluorescence endpoint | inhibition, % at 15 µM | 360,000 compounds, 0.67% hits | AID 602261, 2012;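 active = compounds whose normalised, plate-corrected inhibition of enzyme fluorescence in the single-dose primary screen is 50% or more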;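 also: 0% = DMSO with enzyme and 100% = substrate without enzyme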
ADAM17 inh = ADAM17 inhibitors, primary screen, biochemical, QFRET; recombinant ADAM17, EDANS/DABCYL FRET peptide cleavage; 370,000 compounds, 0.83% hits; Disintegrin and metalloproteinase domain-containing protein 17 (Homo sapiens), P78536; inhibition, % at 6.95 µM; AID 720648, 2013;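 active = inhibition above the mean of compounds lying between control limits plus 3 SD, set per campaign, cut at about 8.5% in these data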;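 also: 0% = DMSO-only wells as the low control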
Arr AP2 block = inhibitors of beta-arrestin/AP2 binding, primary screen, biochemical, GPCR trafficking, flow cytometry; beta-arrestin 1 C-terminal peptide binding to AP2 beta2-adaptin appendage (human); 340,000 compounds, 0.31% hits; AID 504490, 2011; FITC-arrestin peptide / GST-AP2 beads; AP2 beta2 appendage carries R879A mutation; inhibition, % at 10 µM;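 active = inhibition above a set limit, near 3 SD of compounds lacking own fluorescence, cut at about 54% in these data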;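 also: plate controls were DMSO wells for no effect and 5 µM unlabelled arrestin peptide for full effect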
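System: GST-AP2 R879A glutathione beads. Medium: PBS with 0.05% Tween 20 and 0.1% BSA. Also added: FITC-arrestin peptide, 50 nM. Incubation: 12 min plus 1 h, RT. Measured by: high-throughput flow cytometry of beads, ex 488, em 535 nm. Evaluation: percent drop in bead-associated FITC signal.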
ADAM10 inh = human ADAM10 inhibitors, primary screen, biochemical, QFRET, HTS; Disintegrin and metalloproteinase domain-containing protein 10 (Homo sapiens), O14672; recombinant ADAM10, EDANS/DABCYL FRET peptide cleavage, 3 h; inhibition, % at 7 µM; 370,000 compounds, 0.62% hits; AID 720582, 2013;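 active = inhibition above a per-campaign cutoff equal to the mean of compounds falling between control-based bounds plus 3 SD, cut at about 20% in these data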;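 also: 0% = DMSO wells while the 100% control is not disclosed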
Target sequence (O14672 214-748 limits assumed): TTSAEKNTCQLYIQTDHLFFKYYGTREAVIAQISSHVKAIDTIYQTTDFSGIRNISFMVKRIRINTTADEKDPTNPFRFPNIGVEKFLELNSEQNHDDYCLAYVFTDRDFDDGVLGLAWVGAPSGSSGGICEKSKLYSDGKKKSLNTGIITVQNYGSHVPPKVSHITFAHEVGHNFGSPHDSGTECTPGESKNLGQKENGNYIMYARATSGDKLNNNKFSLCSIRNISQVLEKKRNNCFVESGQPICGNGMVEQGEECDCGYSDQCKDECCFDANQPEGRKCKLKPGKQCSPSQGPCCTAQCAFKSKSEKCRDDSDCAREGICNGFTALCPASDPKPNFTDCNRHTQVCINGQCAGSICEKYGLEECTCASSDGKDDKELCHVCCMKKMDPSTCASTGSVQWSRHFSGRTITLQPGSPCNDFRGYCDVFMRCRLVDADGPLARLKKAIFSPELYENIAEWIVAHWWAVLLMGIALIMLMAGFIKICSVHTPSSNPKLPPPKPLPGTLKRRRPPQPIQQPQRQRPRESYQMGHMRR
CaV13 ICDI inh = Primary screen for inhibitors of IQ motif and Ca2+-dependent inactivation inhibitor domain binding in CACNA1D, Förster resonance energy transfer in living cells, …; HEK cells, CFP/YFP FRET ICDI-IQ, plate reader, 10 min; percent FRET-ratio fall versus neutral wells; inhibition, % at 12.3 µM; 340,000 compounds, 0.098% hits; AID 743397;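 active = mean replicate inhibition of at least 30% and at least 1% of replicates passing that level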;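 also: 0% = median of the neutral control wells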
NRP1-CendR mod = modulators of CendR peptide binding to NRP-1, primary screen, biochemical, fluorescence polarization, uHTS; FAM-RPARPAR peptide binding to NRP-1; inhibition, % at 25 µM; 360,000 compounds, 0.85% hits; AID 602438, 2012;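 active = inhibition or corrected inhibition above about 18%, plus a signal ratio from 0.5 to 1.5, limit read from the data, passing the limit was not always enough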
Arr AP2 CP1 = inhibitors of arrestin peptide binding to AP2, confirmation, biochemical, cherry pick 1, flow cytometry beads. shares compounds with Arr AP2 block. inhibition, % at 10 µM. GST-AP2 beads, FITC arrestin peptide binding; GST-fused beta2-adaptin appendage, R879A mutant. 1,300 compounds, 2% hits. AID 504908, 2011;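 active = inhibition above a set limit, roughly 3 SD of non-fluorescent compound noise, cut at about 38% in these data; inactive = inhibition at or below that limit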;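 also: loss of bead fluorescence from 50 nM FITC arrestin peptide bound to appendage; 0% = negative control wells and 100% = excess unlabelled arrestin peptide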
GST-FITC bead = GST-fluorescein capture on glutathione beads, confirmation, artefact control for arrestin-AP2 inhibitor project, biochemical, cherry pick 1, flow cytometry. shares compounds with Arr AP2 block. GST-fluorescein binding to GSH beads, fluorescence, counter-screen. inhibition, % at 10 µM. 1,300 compounds, 2% hits. AID 588338, 2011;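 active = inhibition above 50%, about 3 SD of the inhibition seen with non-fluorescent compounds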;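 also: fluorescein maleimide labelled GST captured on 4 micron glutathione beads; higher means more loss of bead fluorescence from quenching or blocked binding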
* hit, by the source's call.

Results for CC1(C)Oc2ccc3ccc(=O)oc3c2/C(=C/Nc2ccc(O)cc2)C1=O ?
FAS-TE inh: 21; ADAM17 inh: 0; Arr AP2 block: 55*; ADAM10 inh: 3; CaV13 ICDI inh: -7; NRP1-CendR mod: 7; Arr AP2 CP1: -10; GST-FITC bead: -4

What do the screens show for `COc1ccc(-c2nc(CCl)cs2)cc1OC`?
FAS-TE inh: -1; ADAM17 inh: -66; Arr AP2 block: 54*; ADAM10 inh: -176; CaV13 ICDI inh: -7; NRP1-CendR mod: 9; Arr AP2 CP1: -7; GST-FITC bead: -5

What do the screens show for `CCCCn1c(=N)n(CCOc2ccc(C)cc2)c2ccccc21`?
FAS-TE inh: -4; ADAM17 inh: -4; Arr AP2 block: 73*; ADAM10 inh: 3; CaV13 ICDI inh: -5; NRP1-CendR mod: -10; Arr AP2 CP1: -4; GST-FITC bead: -3

What do the screens show for `CN(CCO)c1cccc2c1S(=O)(=O)N(Cc1cn(Cc3ccc(Cl)cc3)nn1)Cc1ccccc1O2`?
ADAM17 inh: -3; ADAM10 inh: -4

What do the screens show for `Cc1ccc(S(=O)(=O)N2O[C@@H](c3ccccc3)C[C@H]2CON2C(C)(C)CCCC2(C)C)cc1`?
ADAM17 inh: 3; ADAM10 inh: 4

Results for C/C(=N\NC(=O)CNc1ccc(F)cc1)c1cc2ccccc2o1 ?
FAS-TE inh: 8; ADAM17 inh: 1; Arr AP2 block: 64*; ADAM10 inh: -1; CaV13 ICDI inh: -4; NRP1-CendR mod: -2; Arr AP2 CP1: 11; GST-FITC bead: 0

How did Cc1ccc(S(=O)(=O)Nc2ccccc2CNc2ccc(Br)cn2)cc1 do in these assays?
FAS-TE inh: 34; ADAM17 inh: 4; Arr AP2 block: 39; ADAM10 inh: 10; CaV13 ICDI inh: -19; NRP1-CendR mod: 0

How did CCn1c(=O)n(CC)c2cc(N3CCCC3)c(NC(=O)c3ccccc3C)cc21 do in these assays?
FAS-TE inh: -1; ADAM17 inh: -7; Arr AP2 block: 4; ADAM10 inh: -17; CaV13 ICDI inh: -6; NRP1-CendR mod: 27*; Arr AP2 CP1: 21; GST-FITC bead: -1

What do the screens show for `O=C(CCS(=O)(=O)c1ccccc1)N1CCCc2ccccc21`?
FAS-TE inh: -5; ADAM17 inh: -1; Arr AP2 block: 11; ADAM10 inh: -11; CaV13 ICDI inh: -4; NRP1-CendR mod: 14

How did CCC(C(=O)NCc1ccco1)N(C(=O)CNS(=O)(=O)c1ccccc1)C1CCCCC1 (stereo not given) do in these assays?
FAS-TE inh: -1; ADAM17 inh: -1; Arr AP2 block: -4; ADAM10 inh: -7; CaV13 ICDI inh: -8; NRP1-CendR mod: 3

What do the screens show for `OC(COc1ccccc1)CN(Cc1ccccc1)CC(O)COc1ccccc1` (stereo not given)?
FAS-TE inh: 26; ADAM17 inh: 5; Arr AP2 block: -3; ADAM10 inh: 14; CaV13 ICDI inh: -9; NRP1-CendR mod: -5

What do the screens show for `Cc1ccccc1CN1CCCCC(NC(=O)C2CCC2)C1=O` (stereo not given)?
ADAM17 inh: 3; ADAM10 inh: 1

What do the screens show for `COc1ccc(S(=O)(=O)NCCC(=O)N2CCCC2)cc1N(C)S(C)(=O)=O`?
FAS-TE inh: -7; ADAM17 inh: -1; Arr AP2 block: 56*; ADAM10 inh: 7; CaV13 ICDI inh: -4; NRP1-CendR mod: 9; Arr AP2 CP1: -2; GST-FITC bead: -10

Results for CCc1ccc2[nH]c(=O)c(CN(CCN(CC)CC)C(=O)NC3CCCCC3)cc2c1 ?
FAS-TE inh: -10; ADAM17 inh: -13; Arr AP2 block: 76*; ADAM10 inh: -36; NRP1-CendR mod: 4; Arr AP2 CP1: 8; GST-FITC bead: -7

How did CCOc1ccc(S(=O)(=O)Nc2ccc(C(=O)NCC3CCCO3)cc2)cc1 (stereo not given) do in these assays?
FAS-TE inh: -6; ADAM17 inh: -2; Arr AP2 block: 56*; ADAM10 inh: -1; CaV13 ICDI inh: -3; NRP1-CendR mod: -5; Arr AP2 CP1: 21; GST-FITC bead: -9

What do the screens show for `Cc1cccc(NC(=O)CCc2ccc(N3C(N)=NC(N)=NC3(C)C)cc2)c1`?
FAS-TE inh: -6; ADAM17 inh: -3; ADAM10 inh: -17; CaV13 ICDI inh: -6; NRP1-CendR mod: 14

How did O=C(CCn1nc(-c2ccccc2)ccc1=O)N1CCN(c2ccccc2)CC1 do in these assays?
FAS-TE inh: -3; ADAM17 inh: -4; Arr AP2 block: 24; ADAM10 inh: -4; CaV13 ICDI inh: -2; NRP1-CendR mod: 12

Results for COc1ccc(-c2nn(-c3ccccc3)cc2C=O)cc1[N+](=O)[O-] ?
FAS-TE inh: 6; ADAM17 inh: -2; Arr AP2 block: 40; ADAM10 inh: 8; CaV13 ICDI inh: -20; NRP1-CendR mod: 12

Results for CCOC(=O)CC[C@@H]1CC[C@]2(CCCN(C(=O)c3ccc4ccccc4n3)C2)O1 ?
ADAM17 inh: -5; ADAM10 inh: -8

What do the screens show for `CCOC(=O)C1=CC[C@H]2c3c(c4ccc(OC)cc4n3C)C(=O)C1N2S(=O)(=O)c1ccc(C)cc1`?
FAS-TE inh: 17; ADAM17 inh: -2; Arr AP2 block: 58*; ADAM10 inh: -13; CaV13 ICDI inh: -8; NRP1-CendR mod: 3; Arr AP2 CP1: 12; GST-FITC bead: -4

What do the screens show for `CCOC(=O)COc1ccc2c(C#N)c3ccccn3c2c1`?
FAS-TE inh: 9; ADAM17 inh: -56; Arr AP2 block: 56*; ADAM10 inh: -203; CaV13 ICDI inh: -142; NRP1-CendR mod: -13; Arr AP2 CP1: -11; GST-FITC bead: -1
